We go through 33 compounds from ChEMBL document CHEMBL4350992, “Identification of Diketopiperazine-Containing 2-Anilinobenzamides as Potent Sirtuin 2 (SIRT2)-Selective Inhibitors Targeting the "Selectivity Pocket", Substrate-Binding Site, and NAD+-Binding Site” (J Med Chem, 2019).

The source made the active and inactive calls. The rule behind the calls is not given here.

The target in experiment [1] is T1, NAD-dependent protein deacetylase sirtuin-1 (Homo sapiens) (UniProt Q96EB6).
T1 sequence (whole entry): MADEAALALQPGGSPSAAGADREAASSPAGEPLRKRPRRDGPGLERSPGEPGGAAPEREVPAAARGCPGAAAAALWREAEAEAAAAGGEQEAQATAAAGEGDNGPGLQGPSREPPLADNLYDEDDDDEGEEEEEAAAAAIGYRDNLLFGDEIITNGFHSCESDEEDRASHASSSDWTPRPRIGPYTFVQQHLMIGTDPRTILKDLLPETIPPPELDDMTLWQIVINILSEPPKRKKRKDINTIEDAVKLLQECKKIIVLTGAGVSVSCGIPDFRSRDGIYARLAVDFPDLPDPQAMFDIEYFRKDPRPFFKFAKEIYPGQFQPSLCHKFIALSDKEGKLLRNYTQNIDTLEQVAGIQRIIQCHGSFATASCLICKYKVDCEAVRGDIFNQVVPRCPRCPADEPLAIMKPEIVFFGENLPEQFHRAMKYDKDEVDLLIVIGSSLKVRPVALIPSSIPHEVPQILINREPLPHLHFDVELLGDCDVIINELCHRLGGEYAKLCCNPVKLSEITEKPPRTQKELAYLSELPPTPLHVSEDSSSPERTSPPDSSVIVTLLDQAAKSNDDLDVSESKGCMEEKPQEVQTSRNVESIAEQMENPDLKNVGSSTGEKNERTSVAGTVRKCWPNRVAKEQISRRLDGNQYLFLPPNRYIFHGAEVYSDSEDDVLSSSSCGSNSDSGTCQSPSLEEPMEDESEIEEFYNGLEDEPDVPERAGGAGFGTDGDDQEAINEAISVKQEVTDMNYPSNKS
As to the kind of experiment: Inhibition of human N-terminal His-tagged SIRT1 expressed in Escherichia coli at 50 uM using p53 (Arg-His-Lys-Lys(Ac)) (379 to 382 residues) as substrate incubated for 3 hrs measured up to 30 mins by fluorescence assay relative to control.

The target of experiment [2] is T2, NAD-dependent protein deacetylase sirtuin-2 (Homo sapiens) (UniProt Q8IXJ6).
T2 sequence (whole entry): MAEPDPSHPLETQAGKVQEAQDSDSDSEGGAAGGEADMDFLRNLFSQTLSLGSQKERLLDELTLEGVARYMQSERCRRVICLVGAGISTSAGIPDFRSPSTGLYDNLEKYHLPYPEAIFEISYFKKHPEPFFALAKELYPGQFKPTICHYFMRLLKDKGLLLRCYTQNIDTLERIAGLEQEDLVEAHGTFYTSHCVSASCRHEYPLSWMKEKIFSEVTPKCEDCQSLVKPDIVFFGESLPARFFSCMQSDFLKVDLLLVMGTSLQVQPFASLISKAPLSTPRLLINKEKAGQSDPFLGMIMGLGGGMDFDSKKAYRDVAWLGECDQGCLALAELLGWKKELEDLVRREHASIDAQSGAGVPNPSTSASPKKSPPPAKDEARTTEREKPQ
The experiment in a line: Inhibition of human N-terminal His-tagged SIRT2 expressed in Escherichia coli at 10 uM using p53 (Gln-Pro-Lys-Lys(Ac)) (317 to 320 residues) as substrate incubated for 3 hrs measured up to 30 mins by fluorescence assay relative to control.

Experiment [3] relates to MCF7. The experiment in a line: Growth inhibition of human MCF7 cells at 15 uM measured after 72 hrs by AlamarBlue assay. Format: functional, cell-based. In outline: (§1)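 MCF-7 cells in DMEM with 10% FBS were seeded at 1×10³ cells/well. After 24 h at 37°C, 5% CO₂, compound in medium was added at varying concentrations for 72 h. AlamarBlue was then added for 3 h and fluorescence read (ex 540/em 590 nm). Percent growth was calculated from the readings, and GI50 from the dose response. Three independent determinations.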

The next experiment concerns N2a. As to the kind of experiment: Induction of neurite outgrowth in mouse Neuro2a cells at 0.2 to 2 uM measured after 24 hrs by microscopic analysis. Format: functional, cell-based. Summed up: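 N2a cells were plated at 1×10⁴ cells/mL in DMEM with 10% FBS, then switched to DMEM with 2% FBS for differentiation. Compound was added for 24 or 48 h and morphology scored by microscopy. A cell counted as differentiated if it had ≥1 neurite longer than twice the soma diameter; ≥100 cells were counted per condition. Triplicate experiments, mean ± SD, one-way ANOVA with Dunnett's test.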

The test system of experiment [4] is MCF7. As to the kind of experiment: Growth inhibition of human MCF7 cells measured after 72 hrs by AlamarBlue assay. Format: functional. The settings on record: MCF7, 72 h. In outline:
as §1
Background: Resazurin is reduced to fluorescent resorufin, in cell work by metabolically active cells.

The target of experiment [5] is T2, NAD-dependent protein deacetylase sirtuin-2 (Homo sapiens). As to the kind of experiment: Inhibition of human N-terminal His-tagged SIRT2 expressed in Escherichia coli at 50 uM using p53 (Gln-Pro-Lys-Lys(Ac)) (317 to 320 residues) as substrate incubated for 3 hrs measured up to 30 mins by fluorescence assay relative to control.
Experiment [6] addresses T1, NAD-dependent protein deacetylase sirtuin-1 (Homo sapiens). The experiment in a line: Inhibition of human N-terminal His-tagged SIRT1 expressed in Escherichia coli at 100 uM using p53 (Arg-His-Lys-Lys(Ac)) (379 to 382 residues) as substrate incubated for 3 hrs measured up to 30 mins by fluorescence assay relative to control.
In experiment [7] the target is T3, NAD-dependent protein deacetylase sirtuin-3, mitochondrial (Homo sapiens) (UniProt Q9NTG7).
T3 sequence (whole entry): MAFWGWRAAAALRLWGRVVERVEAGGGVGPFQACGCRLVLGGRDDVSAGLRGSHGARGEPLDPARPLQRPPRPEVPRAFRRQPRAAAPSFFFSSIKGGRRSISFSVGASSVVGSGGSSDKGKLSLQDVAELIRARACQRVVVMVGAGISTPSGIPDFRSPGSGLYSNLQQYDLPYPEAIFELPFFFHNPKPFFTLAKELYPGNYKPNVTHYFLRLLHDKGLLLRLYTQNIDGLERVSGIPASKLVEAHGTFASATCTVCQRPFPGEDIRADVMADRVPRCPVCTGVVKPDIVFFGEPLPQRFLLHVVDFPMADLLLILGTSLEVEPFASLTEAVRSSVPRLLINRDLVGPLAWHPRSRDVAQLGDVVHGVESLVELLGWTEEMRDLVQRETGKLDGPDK
The experiment in a line: Inhibition of human N-terminal His-tagged SIRT3 (102 to 399 residues) expressed in Escherichia coli at 100 uM using p53 (Gln-Pro-Lys-Lys(Ac)) (317 to 320 residues) as substrate incubated for 3 hrs measured up to 30 mins by fluorescence assay relative to control.

Experiment [8] has as its target NAD-dependent protein deacylase sirtuin-5, mitochondrial (Homo sapiens) (UniProt Q9NXA8). The experiment in a line: Inhibition of human N-terminal His-tagged SIRT5 (37 to 310 residues) expressed in Escherichia coli at 100 uM using flour de lys succinyl as substrate incubated for 3 hrs measured up to 30 mins by fluorescence assay relative to control.
For experiment [9], the system named is MCF7. As to the kind of experiment: Growth inhibition of human MCF7 cells at 30 uM measured after 72 hrs by AlamarBlue assay relative to control. Format: functional. The conditions noted are these: MCF7, 72 h, read-out: GI. In outline: as §1
Experiment [10] addresses T1, NAD-dependent protein deacetylase sirtuin-1 (Homo sapiens). As to the kind of experiment: Inhibition of SIRT1 in human MCF7 cells assessed as H3K9Ac expression at 0.1 uM measured after 24 hrs by Western blot analysis relative to H3. Format: cell-based. In outline:
(§2)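 MCF-7 cells (5×10⁵ per dish) were treated 24 h, lysed in SDS buffer and protein was quantified by BCA. Equal protein was run on 5–20% SDS-PAGE and transferred to PVDF. Blots were probed for H3K9Ac, H3, acetyl-α-tubulin and α-tubulin, then given HRP secondaries and ECL detection. Acetyl/total ratios came from blot optical density.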

The target in experiment [11] is T2, NAD-dependent protein deacetylase sirtuin-2 (Homo sapiens). The experiment in a line: Inhibition of SIRT2 in human MCF7 cells assessed as accumulation of acetylated-alpha tubulin at 0.1 uM measured after 24 hrs by Western blot analysis relative to alpha-tubulin. The experiment is classed as cell-based. Summed up: as §2

Sequence of NAD-dependent protein deacylase sirtuin-5, mitochondrial (Homo sapiens) (Q9NXA8 37-310 limits assumed): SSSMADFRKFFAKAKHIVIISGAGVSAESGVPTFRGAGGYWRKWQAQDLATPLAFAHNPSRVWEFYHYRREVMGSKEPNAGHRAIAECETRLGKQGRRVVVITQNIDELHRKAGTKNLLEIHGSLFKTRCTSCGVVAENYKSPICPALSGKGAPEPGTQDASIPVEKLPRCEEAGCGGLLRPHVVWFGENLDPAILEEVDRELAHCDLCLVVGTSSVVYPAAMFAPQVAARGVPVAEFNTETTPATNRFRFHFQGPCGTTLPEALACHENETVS

Regarding `CC(C)(C)OC(=O)NCCNC(=O)c1ccccc1Nc1cccc(OCCc2ccccc2)c1`, the inhibition (usually how much of the control response was suppressed) in [1] was determined as 11%; in experiment [2], 77%.

`CONC(=O)c1ccccc1Nc1cccc(OCCc2ccccc2)c1`: the inhibition in [1] was 6%; in experiment [2], 63%.

On to `O=C(NCCc1ccccc1)c1ccccc1Nc1cccc(OCCc2ccccc2)c1`, for which the figures for the inhibition in experiment [1] and in [2] were 5% and 46%, respectively.

For `CC(C)(C)OC(=O)NCCCCCNC(=O)CNC(=O)c1ccccc1Nc1cccc(OCCc2ccccc2)c1`, the inhibition in experiment [1] worked out at 14%; in experiment [2], 83%.

`CCCNC(=O)c1ccccc1Nc1cccc(OCCc2ccccc2)c1`: the inhibition came to 8% in experiment [1] and 58% in experiment [2].

Take `COC(=O)CNC(=O)c1ccccc1Nc1cccc(OCCc2ccccc2)c1`: the inhibition in experiment [1] worked out at 17%; in [2], 72%.

Turning to `NC(=O)c1ccccc1Nc1cccc(OCCc2ccc3ccccc3c2)c1`, the inhibition in experiment [1] was 7%; in experiment [2], 75%.

As to `O=C(NOC1CCCCO1)c1ccccc1Nc1cccc(OCCc2ccccc2)c1` (stereo not drawn), the inhibition was 8% in [1] and 54% in [2].

`CCCCCCCCCCCCCC(=S)NCCCC[C@H](NC(=O)OCc1ccccc1)C(=O)Nc1ccccc1`: in the experiment with MCF7 [3], the “growth inhibition (GI)” value was “Active”. The result in the experiment on N2a was Active.

For the compound `O=C(c1ccccc1Nc1cccc(OCCc2ccccc2)c1)N1CCOCC1`, the inhibition was determined as 4% in experiment [1] and 71% in experiment [2].

With `C#CCNC(=O)c1ccccc1Nc1cccc(OCCc2ccccc2)c1`, the inhibition was determined as 12% in [1] and 77% in [2].

In the case of `C[C@H](NC(=O)[C@H](CCCCNC(=S)CNC(=O)c1ccccc1Nc1cccc(OCCc2ccccc2)c1)NC(=O)OCc1ccccc1)C(N)=O`, the GI50 (usually the concentration at which growth is held to half of that of the control) with MCF7 [4] turned out to be 8.43 µM. For the same compound, the outcome in the experiment on N2a was Active.

With `O=C(Nc1ccccc1)c1ccccc1Nc1cccc(OCCc2ccccc2)c1`, the inhibition turned out to be 9% in [1] and 44% in experiment [2].

With `O=C(NC1CCN(Cc2ccccc2)CC1)c1ccccc1Nc1cccc(OCCc2ccccc2)c1`, the results for the inhibition in experiment [1] and in [2] were 8% and 56%, respectively.

`O=C(O)CNC(=O)c1ccccc1Nc1cccc(OCCc2ccccc2)c1`: the inhibition in experiment [1] stood at 8%; in experiment [2] it was 50%.

For the compound `CCN(CC)C(=O)c1ccccc1Nc1cccc(OCCc2ccccc2)c1`, the inhibition in experiment [1] came out at 11%; in experiment [2], 61%.

In the case of `O=C(NC1CCCCC1)c1ccccc1Nc1cccc(OCCc2ccccc2)c1`, the figures for the inhibition in [1] and in experiment [2] were 15% and 28%, respectively.

For `NC(=O)Cc1ccccc1Nc1cccc(OCCc2ccccc2)c1`, the inhibition in [1] worked out at 19%; in experiment [2] it was 68%.

Take `CC(C)CCNC(=O)c1ccccc1Nc1cccc(OCCc2ccccc2)c1`: the inhibition in [1] was 8%; in [2], 45%; in experiment [5], 70%.

In the case of `CN(C)CCNC(=O)c1ccccc1Nc1cccc(OCCc2ccccc2)c1`, the inhibition in experiment [1] was 18%; in experiment [2], 59%; in [5], 74%.

On to `O=C(O)c1ccccc1Nc1cccc(OCCc2ccccc2)c1`, for which the figures for the inhibition in experiment [1] and in experiment [2] were 2.5% and 12%, respectively.

Consider `O=C(NCCO)c1ccccc1Nc1cccc(OCCc2ccccc2)c1`, for which the figures for the inhibition in experiment [1] and in experiment [2] were 12% and 76%, respectively.

Consider `NC(=O)c1ccccc1Nc1cccc(OCCc2ccccc2)c1`, for which the inhibition in [1] came to 12%; in experiment [2], 90%; in [6] it was 17%; in [7], 17%; in experiment [8] it was 8%. The inhibition of growth at 30 µM in the experiment with MCF7 [9] stood at 30%. Moreover, in the experiment on N2a, the result was Active.

In the case of `CCCCCNC(=O)c1ccccc1Nc1cccc(OCCc2ccccc2)c1`, the values for the inhibition in [1] and in experiment [2] were 9% and 50%, respectively.

Take `CC(C)(C)OC(=O)NCCCCNC(=O)CNC(=O)c1ccccc1Nc1cccc(OCCc2ccccc2)c1`: the inhibition amounted to 23% in [1] and 83% in [2].

With `NC(=O)CNC(=O)c1ccccc1Nc1cccc(OCCc2ccccc2)c1`, the inhibition in experiment [1] was 10%; in [2], 85%.

On to `CCCCNC(=O)c1ccccc1Nc1cccc(OCCc2ccccc2)c1`, for which the results for the inhibition in [1] and in [2] were 2% and 57%, respectively.

For the compound `O=C(CCCCCCC(=O)Nc1ccccc1)NO`, the figures for the fold change (FC) in experiment [10] and in [11] were 1.3 and 1.61, respectively.

With `O=C(NO)c1ccccc1Nc1cccc(OCCc2ccccc2)c1`, the inhibition was 13% in experiment [1] and 68% in experiment [2].

As for `C[C@H](NC(=O)c1ccccc1Nc1cccc(OCCc2ccccc2)c1)C(N)=O`, the inhibition in [1] turned out to be 15%; in experiment [2], 81%.

For the compound `Cc1cc(C)nc(SCC(=O)Oc2cccc(Nc3ccccc3C(N)=O)c2)n1`, the inhibition in [1] was 7%; in experiment [2] it was 26%.

Turning to `CC(C)(C)OC(=O)NCCCNC(=O)c1ccccc1Nc1cccc(OCCc2ccccc2)c1`, the inhibition in experiment [1] was determined as 4%; in experiment [2], 57%.

In the case of `O=C(NCc1ccccc1)c1ccccc1Nc1cccc(OCCc2ccccc2)c1`, the figures for the inhibition in experiment [1] and in [2] were 12% and 70%, respectively.
